# Measurements as given in ChEMBL document CHEMBL4041500, “Attenuation of Mycobacterium species through direct and macrophage mediated pathway by unsymmetrical diaryl urea” (Eur J Med Chem, 2017).
# Legend:
# Peritoneal macrophage = test: Cytotoxicity against Balb/c mouse peritoneal macrophages assessed as reduction in cell viability after 48 hrs by MTT assay; type: cell-based
# How it was run: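 Murine peritoneal macrophages, 1 × 10^6 cells/well, exposed to compound at 0.1 to 250 µg/ml in RPMI-1640 with 10% FBS for 48h. MTT (5 mg/ml) added for 3 h at 37°C, formazan dissolved in 0.04M HCl in isopropanol for 15 min at room temperature, absorbance read at 570 nm. IC50 (50% loss of viability) taken from a dose–response curve of percentage activity versus log10 concentration.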
# [1] = test system: Mycobacterium tuberculosis; test: Antimycobacterial activity against Mycobacterium tuberculosis H37Rv ATCC 27294 after 7 days by microplate alamar blue assay; type: functional; conditions: H37Rv ATCC 27294, 168 h
# How it was run: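 MABA run in 7H12 medium in 96-well plates for 7 days at 37 °C. Alamar Blue and Tween 80 were then added for a further 24 h. Fluorescence was read at 530/590 nm. MIC was the lowest concentration giving a 90% fluorescence (or luminescence) reduction versus controls. Luciferase reporter strains or intracellular ATP were used for compounds with background fluorescence. Isoniazid and rifampin were run as controls.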
# HepG2 = test: Cytotoxicity against human HepG2 cells assessed as reduction in cell viability after 72 hrs by MTT assay; type: cell-based; conditions: hepg2, 72 h
# How it was run: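 HepG2 cells grown in Eagle's MEM with 10% FBS at 37 °C and 5% CO2. Cells were scraped, resuspended at ~1 × 10^6 cells/mL, plated and left 24 h, then exposed to compound at 400 to 0.2 µg/mL for 72 h. Viability read by MTT assay. IC50 (50% loss of viability) taken from a dose–response curve versus log10 concentration.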
# [2] = test system: Mycolicibacterium smegmatis; test: Antimycobacterial activity against Mycobacterium smegmatis MC2 155 after 48 hrs by serial dilution method; type: functional; conditions: str. MC2 155, 48 h
# How it was run: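 M. smegmatis grown in Middlebrook 7H9 with 10% albumin–dextrose complex and 0.03% Tween80 at 37 °C. Twofold serial dilutions of compound were combined with mid-log culture diluted to OD570 0.01, giving a final range of […] in 7H9 broth. Incubated in ambient air at 37 °C for 48 h. MIC taken as the lowest concentration preventing visible growth.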
# [3] = test system: Mycobacterium tuberculosis; test: Antimycobacterial activity against Mycobacterium tuberculosis H37Rv ATCC 27294 at 50 ug/ml after 7 days by microplate alamar blue assay relative to control; type: functional; conditions: H37Rv ATCC 27294, 168 h
# [4] = test system: Mycobacterium tuberculosis; test: Antimycobacterial activity against Mycobacterium tuberculosis MC2 6030 after 2 to 3 weeks by agar plate method; type: functional
# How it was run: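 Strain mc²6030 is a pantothenate auxotroph lacking RD1, grown at 37 °C in Sauton's medium plus 20 μg/ml pantothenic acid. Serial 10-fold dilutions of actively growing culture were plated on 7H10/OADC agar with 20 μg/ml pantothenic acid and increasing compound concentrations, from 10 mg/ml DMSO stocks. Plates were held 2–3 weeks at 37 °C. MIC was the concentration inhibiting 99% of growth; isoniazid served as control.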
Structure (SMILES),Activity (Peritoneal macrophage),MIC90 [1],Activity (HepG2),MIC [2],inhibition at 50 µg/mL [3],MIC99 [4]
CC(C)=CCOc1cccc(NC(=O)Nc2cccc(Cl)c2)c1,96.7 µg/mL,48.6 µg/mL,114.3 µg/mL,25 µg/mL,–,–
CC(C)=CCOc1ccc(NC(=O)Nc2ccccc2C)cc1,81.3 µg/mL,> 50 µg/mL,–,50 to 200 µg/mL,61 to 75%,50 to 100 µg/mL
CCCCOc1ccc(NC(=O)Nc2cccc(C#N)c2)cc1,180.9 µg/mL,> 50 µg/mL,206.7 µg/mL,> 200 µg/mL,22%,> 100 µg/mL
C=CCOc1cccc(NC(=O)Nc2ccccc2)c1,142.5 µg/mL,> 50 µg/mL,150.6 µg/mL,100 µg/mL,73%,20 µg/mL
C=CCOc1ccc(NC(=O)Nc2cccc([N+](=O)[O-])c2)cc1,87.5 µg/mL,45.5 µg/mL,111.4 µg/mL,100 µg/mL,–,10 to 100 µg/mL
CCCCOc1ccc(NC(=O)Nc2cccc([N+](=O)[O-])c2)cc1,75.2 µg/mL,–,–,–,–,–
CC(C)=CCOc1cccc(NC(=O)Nc2ccc(C)cc2)c1,127.6 µg/mL,10.5 µg/mL,140.6 µg/mL,12.5 µg/mL,–,–
CC(C)=CCOc1cccc(NC(=O)Nc2ccc(C(F)(F)F)cc2)c1,115.3 µg/mL,> 50 µg/mL,142.2 µg/mL,6.25 µg/mL,69%,–
C=CCOc1ccc(NC(=O)Nc2ccccc2C)cc1,122.1 µg/mL,24.5 µg/mL,99.2 µg/mL,50 µg/mL,–,100 µg/mL
CC(C)=CCOc1cccc(NC(=O)Nc2ccccc2F)c1,68.2 µg/mL,> 50 µg/mL,82.4 µg/mL,50 µg/mL,45%,–
CC(C)=CCOc1cccc(NC(=O)Nc2ccccc2[N+](=O)[O-])c1,58.1 µg/mL,> 50 µg/mL,61.4 µg/mL,> 200 µg/mL,43%,–
CC(C)=CCOc1cccc(NC(=O)Nc2ccc(Br)cc2)c1,140.2 µg/mL,> 50 µg/mL,135.6 µg/mL,50 to 100 µg/mL,86%,–
CC(C)CCOc1ccc(NC(=S)Nc2ccc(OCCC(C)C)cc2)cc1 [TIOCARLIDE],12.5 µg/mL,2.3 µg/mL,31.3 µg/mL,25 µg/mL,–,–
CC(C)=CCOc1cccc(NC(=O)Nc2ccccc2)c1,141.8 µg/mL,> 50 µg/mL,168.2 µg/mL,> 200 µg/mL,79%,30 µg/mL
CC(C)=CCOc1cccc(NC(=O)Nc2ccc([N+](=O)[O-])cc2)c1,75.2 µg/mL,> 50 µg/mL,91.6 µg/mL,100 µg/mL,94%,–
CC(C)=CCOc1ccc(NC(=O)Nc2cccc([N+](=O)[O-])c2)cc1,131.2 µg/mL,> 50 µg/mL,142.6 µg/mL,> 200 µg/mL,69%,> 100 µg/mL
CC(C)=CCOc1cccc(NC(=O)Nc2ccccc2Br)c1,119.4 µg/mL,38.7 µg/mL,131.9 µg/mL,25 µg/mL,–,–

Structure (SMILES),Activity (Peritoneal macrophage),MIC90 [1],Activity (HepG2),MIC [2],inhibition at 50 µg/mL [3],MIC99 [4]
CC(C)=CCOc1cccc(NC(=O)Nc2ccccc2C(F)(F)F)c1,69.4 µg/mL,> 50 µg/mL,71.4 µg/mL,12.5 µg/mL,45%,–
CCCCOc1cccc(NC(=O)Nc2cccc([N+](=O)[O-])c2)c1,74.3 µg/mL,> 50 µg/mL,97.3 µg/mL,> 200 µg/mL,79%,50 µg/mL
CC(C)=CCOc1cccc(NC(=O)Nc2cccc(Br)c2)c1,131.8 µg/mL,26.5 µg/mL,148.1 µg/mL,12.5 µg/mL,–,–
CC(C)=CCOc1ccc(NC(=O)Nc2cccc(C#N)c2)cc1,169.1 µg/mL,> 500 µg/mL,186.4 µg/mL,50 µg/mL,82%,5 µg/mL
CC(C)=CCOc1cccc(NC(=O)Nc2ccc(Cl)cc2)c1,115.3 µg/mL,> 50 µg/mL,122.3 µg/mL,50 to 100 µg/mL,75%,–
C=CCOc1cccc(NC(=O)Nc2cccc([N+](=O)[O-])c2)c1,78.4 µg/mL,> 50 µg/mL,105.6 µg/mL,50 µg/mL,76%,5 µg/mL
CC(C)=CCOc1cccc(NC(=O)Nc2ccccc2Cl)c1,105.6 µg/mL,> 50 µg/mL,128.2 µg/mL,50 µg/mL,64%,–
C=CCOc1cccc(NC(=O)Nc2ccccc2C)c1,90.3 µg/mL,> 50 µg/mL,102.4 µg/mL,> 200 µg/mL,68%,> 100 µg/mL
C=CCOc1ccc(NC(=O)Nc2cccc(C#N)c2)cc1,96.7 µg/mL,> 50 µg/mL,103.5 µg/mL,> 200 µg/mL,66%,> 100 µg/mL
CCCCOc1cccc(NC(=O)Nc2ccccc2C)c1,152.9 µg/mL,> 50 µg/mL,175.1 µg/mL,> 200 µg/mL,70%,> 100 µg/mL
CC(C)=CCOc1cccc(NC(=O)Nc2ccc(F)cc2)c1,87.1 µg/mL,> 50 µg/mL,102.8 µg/mL,100 µg/mL,68%,–
NNC(=O)c1ccncc1 [ISONIAZID],> 200 µg/mL,0.11 µg/mL,> 200 µg/mL,6.25 µg/mL,–,0.05 µg/mL
C=CCOc1ccc(NC(=O)Nc2ccccc2)cc1,152.6 µg/mL,> 50 µg/mL,182.4 µg/mL,> 200 µg/mL,84%,> 100 µg/mL
CCCCOc1ccc(NC(=O)Nc2ccccc2)cc1,108.9 µg/mL,> 50 µg/mL,132.5 µg/mL,> 200 µg/mL,41%,> 100 µg/mL
CC(C)=CCOc1cccc(NC(=O)Nc2cccc(C)c2)c1,160.3 µg/mL,32.2 µg/mL,175.3 µg/mL,50 µg/mL,–,–
CCCCOc1cccc(NC(=O)Nc2ccccc2)c1,121.7 µg/mL,> 50 µg/mL,124.1 µg/mL,> 200 µg/mL,57%,50 to 100 µg/mL
